The values below come from ChEMBL document CHEMBL4316604, “Discovery of Isaindigotone Derivatives as Novel Bloom's Syndrome Protein (BLM) Helicase Inhibitors That Disrupt the BLM/DNA Interactions and Regulate the Homologous Recombination Repair” (J Med Chem, 2019).

Each structure is given as a SMILES string. The source made the active and inactive calls. The rule behind the calls is not given here.

For assay [1], the target named is T1, RecQ-like DNA helicase BLM (Homo sapiens, UniProt P54132). The assay can be described thus: Inhibition of His-tagged BLM (unknown origin) expressed in Escherichia coli BL21 (DE3) assessed as reduction in BLM helicase unwinding activity at 10 uM using 5'-biotin labeled forked-DNA as substrate after 1 hr by PAGE analysis. A digest of the protocol:
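BLM642-1296 (His-tagged, E. coli BL21(DE3)) preincubated with ligand (1.0, 10, 50 μM; ≤1% DMSO) for 1 h at 4 °C. Reaction: 8 nM annealed 5′-biotin duplex forked DNA, 32 nM BLM, 2 mM ATP, 0.1% BSA, 1 h.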

For assay [2], the system named is RecQ-like DNA helicase BLM (Homo sapiens), P54132 [I1168A]. The assay can be described thus: Inhibition of His-tagged BLM I1168A mutant (unknown origin) binding to DNA assessed as effect on unbound DNA. The gist of the method: (§1)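 Biotinylated forked DNA (50 nM) immobilised on streptavidin plates overnight at 4 °C. BLM or mutant (100 nM final) premixed with serially halved ligand in 3% BSA blocking buffer, ≤1% DMSO, 1 h on ice. Applied to the blocked plate for 1 h at 37 °C. Bound BLM detected with anti-BLM and HRP secondary, TMB, A450; Hill fit.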

The subject of assay [3] is HCT-116. The assay can be described thus: Chemosensitization activity in human HCT116 cells assessed as cisplatin-induced antiproliferative activity at 1.25 uM in presence of cisplatin and BLM siRNA after 24 hrs by MTT assay (reference value: 15.4%). The class given is functional, cell-based.
Assay [4] addresses RecQ-like DNA helicase BLM (Homo sapiens, UniProt P54132, Y995A). The assay can be described thus: Binding affinity to His-tagged BLM Y995A mutant (unknown origin) expressed in Escherichia coli BL21 (DE3) by ITC assay. A digest of the protocol: (§2)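 ITC at 25 °C in 2 mM MgCl2, 10 mM KH2PO4, pH 7.5: ligand (0.6 mM, syringe) titrated in 10 μL injections, 300 s apart, into BLM642-1296 wild-type or point mutant, or DNA (0.04 mM, cell). His-tagged BLM from E. coli BL21(DE3), induced with […] at 16 °C for 24 h. Heats integrated, fitted to 1:1 model for KD.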
In general terms: ITC needs no label: the signal is the heat of the interaction.

For assay [5], the target named is T1, RecQ-like DNA helicase BLM. The assay can be described thus: Inhibition of BLM in human HCT116 cells assessed as induction of RAD51 recruitment to DSB sites on chromosomes at 0.5 to 1 uM after 48 hrs by ChIP assay. It counts as cell-based. The gist of the method:
(§3)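 HCT116 cells co-transfected with HRR(−) reporter DSB model (or chromosomal I-SceI DSBs) and I-SceI; after 24 h given 0–2 μM ligand for 24 h. Crosslinked in 1% formaldehyde, chromatin digested by micrococcal nuclease to 0.2–0.5 kb, IP with anti-BLM or anti-RAD51 (IgG control). qPCR at DSB sites, normalised to untreated; triplicate.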

Assay [6] deals with T1, RecQ-like DNA helicase BLM. The assay can be described thus: Inhibition of BLM in human HCT116 cells assessed as induction of RAD51 recruitment to DSB sites on HRR at 0.5 to 1 uM after 48 hrs by ChIP assay. It counts as cell-based. The gist of the method: as §3
Assay [7] has as its system HCT-116. The assay can be described thus: Induction of apoptosis in human HCT116 cells assessed as apoptotic cells after 48 hrs by Hoechst/propidium iodide-staining based flow cytometry. It counts as functional, cell-based.
For assay [8], the target named is RecQ-like DNA helicase BLM (Homo sapiens, UniProt P54132, E1143A). The assay can be described thus: Binding affinity to His-tagged BLM E1143A mutant (unknown origin) expressed in Escherichia coli BL21 (DE3) by ITC assay. A digest of the protocol: as §2
In assay [9] the test system is HCT-116. The assay can be described thus: Induction of apoptosis in human HCT116 cells assessed as increase in cleaved caspase 3 expression at 2 uM after 48 hrs by Western blot analysis. It counts as functional, cell-based. A digest of the protocol: (§4)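 HCT116 cells treated with ligand (DNA-damage proteins 24 h, apoptosis proteins 48 h), lysed in RIPA at 4 °C. 40 μg protein per lane resolved by SDS-PAGE, blotted to PVDF, probed with damage and apoptosis antibody panels; β-actin loading control; chemiluminescent detection.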

Assay [10] has as its system HCT-116. The assay can be described thus: Induction of apoptosis in human HCT116 cells assessed as apoptotic cells at 2 uM after 48 hrs by Hoechst/propidium iodide-staining based flow cytometry (reference value: 1.09%). It counts as functional. On the technique in general: A flow cytometer gives signals particle by particle.
Assay [11] deals with RecQ-like DNA helicase BLM (Homo sapiens), P54132 [M1111A]. The assay can be described thus: Inhibition of His-tagged BLM M1111A mutant (unknown origin) binding to DNA assessed as effect on unbound DNA. A digest of the protocol:
as §1

The target in assay [12] is T1, RecQ-like DNA helicase BLM. The assay can be described thus: Inhibition of BLM in human HCT116 cells assessed as increase in gamma-H2AX expression at half IC50 concentration after 24 hrs by Western blot analysis. (In general: In western blotting, separated proteins are transferred to a membrane and probed.)
The test system of assay [13] is HCT-116. The assay can be described thus: Antiproliferative activity against human HCT116 cells after 24 hrs in presence of siRNA by MTT assay. The conditions noted are these: in the assay text read “after 48 hrs” for “after 24 hrs”. The class given is functional, cell-based. The gist of the method: (§5)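 HCT116 cells (5×10^3/well) grown 24 h, then exposed to 0–50 μM test agent; for knockdown, cells pre-treated with 50 nM BLM siRNA for 24 h first.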

For assay [14], the target named is T1, RecQ-like DNA helicase BLM. The assay can be described thus: Inhibition of 5'-biotin labeled duplex forked-DNA binding to BLM (unknown origin) assessed as increase in unbound DNA levels after 1 hr by ELISA. A digest of the protocol:
as §1

In assay [15] the test system is HCT-116. The assay can be described thus: Antiproliferative activity against human HCT116 cells after 24 hrs by MTT assay. It counts as functional, cell-based. The conditions noted are these: in the assay text read “48 hrs” for “24 hrs”. A digest of the protocol:
as §5

For assay [16], the target named is T1, RecQ-like DNA helicase BLM. The assay can be described thus: Inhibition of BLM in human HCT116 cells assessed as induction of HRR up-regulation at 1 uM after 24 hrs in presence of siRNA by GFP-based flow cytometry. The class given is cell-based. The gist of the method: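 HCT116 cells (2×10^5) co-transfected with DR-GFP HRR reporter and I-SceI plasmid; 24 h later treated with 0–2 μM ligand (reference 0–50 μM); BLM siRNA knockdown where stated. GFP-positive cells counted by flow cytometry and normalised to untreated; triplicate, mean ± SD.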

The target of assay [17] is T1, RecQ-like DNA helicase BLM. The assay can be described thus: Inhibition of BLM recruitment to DSB sites on chromosomes in human HCT116 cells at 0.5 to 1 uM after 48 hrs by ChIP assay. The class given is cell-based. The gist of the method: as §3
The test system of assay [18] is HCT-116. The assay can be described thus: Induction of apoptosis in human HCT116 cells assessed as up-regulation of ATM phosphorylation up to 2 uM after 24 hrs by Western blot analysis.
For assay [19], the system named is HCT-116. The assay can be described thus: Chemosensitization activity in human HCT116 cells assessed as cisplatin-induced antiproliferative activity at 1.25 uM in presence of cisplatin after 24 hrs by MTT assay (reference value: 15.4%). It counts as functional.
Assay [20] deals with HCT-116. The assay can be described thus: Induction of apoptosis in human HCT116 cells assessed as up-regulation of p53 phosphorylation up to 2 uM after 48 hrs by Western blot analysis. The class given is functional, cell-based.
The subject of assay [21] is HCT-116. The assay can be described thus: Induction of apoptosis in human HCT116 cells assessed as up-regulation of ATR phosphorylation up to 2 uM after 24 hrs by Western blot analysis.
In assay [22] the test system is HCT-116. The assay can be described thus: Effect on RAD51 protein expression in human HCT116 cells at 1 to 2 after 24 hrs. It counts as functional, cell-based. A digest of the protocol: as §4

T1 sequence (P54132 whole entry): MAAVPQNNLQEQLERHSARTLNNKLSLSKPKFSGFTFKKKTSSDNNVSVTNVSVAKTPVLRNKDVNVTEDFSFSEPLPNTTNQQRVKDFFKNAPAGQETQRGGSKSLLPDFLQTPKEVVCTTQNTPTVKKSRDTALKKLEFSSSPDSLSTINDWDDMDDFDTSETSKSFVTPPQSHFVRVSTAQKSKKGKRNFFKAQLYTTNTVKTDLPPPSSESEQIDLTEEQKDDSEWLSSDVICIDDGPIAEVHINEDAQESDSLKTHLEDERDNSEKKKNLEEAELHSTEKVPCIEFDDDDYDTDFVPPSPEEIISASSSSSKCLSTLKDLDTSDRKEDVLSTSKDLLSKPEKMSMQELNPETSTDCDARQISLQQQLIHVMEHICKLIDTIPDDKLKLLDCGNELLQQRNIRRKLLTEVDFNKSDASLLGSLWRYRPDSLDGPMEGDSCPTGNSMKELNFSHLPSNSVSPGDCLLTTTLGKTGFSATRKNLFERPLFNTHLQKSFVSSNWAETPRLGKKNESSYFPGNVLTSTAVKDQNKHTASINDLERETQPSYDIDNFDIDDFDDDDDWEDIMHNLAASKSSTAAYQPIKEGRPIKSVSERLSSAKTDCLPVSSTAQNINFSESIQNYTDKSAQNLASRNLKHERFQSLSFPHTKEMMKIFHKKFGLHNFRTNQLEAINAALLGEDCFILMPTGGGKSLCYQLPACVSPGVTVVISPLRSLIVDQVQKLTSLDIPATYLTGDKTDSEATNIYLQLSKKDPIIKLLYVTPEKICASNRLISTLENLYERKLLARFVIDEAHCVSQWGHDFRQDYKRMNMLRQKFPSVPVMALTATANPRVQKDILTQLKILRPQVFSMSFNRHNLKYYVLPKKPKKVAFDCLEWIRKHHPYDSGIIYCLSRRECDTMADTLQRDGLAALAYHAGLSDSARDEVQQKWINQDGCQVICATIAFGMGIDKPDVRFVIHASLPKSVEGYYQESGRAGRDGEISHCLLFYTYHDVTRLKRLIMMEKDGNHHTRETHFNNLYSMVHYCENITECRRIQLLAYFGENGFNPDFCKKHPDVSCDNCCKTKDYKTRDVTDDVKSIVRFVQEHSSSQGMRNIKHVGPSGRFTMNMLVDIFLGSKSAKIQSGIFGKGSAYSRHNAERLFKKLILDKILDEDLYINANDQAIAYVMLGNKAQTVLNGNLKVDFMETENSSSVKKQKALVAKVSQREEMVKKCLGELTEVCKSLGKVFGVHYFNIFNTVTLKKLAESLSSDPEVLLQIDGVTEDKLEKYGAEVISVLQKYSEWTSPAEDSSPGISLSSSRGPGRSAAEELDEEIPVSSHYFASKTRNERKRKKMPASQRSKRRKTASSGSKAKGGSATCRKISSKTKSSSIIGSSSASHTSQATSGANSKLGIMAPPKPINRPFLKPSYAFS
Sequence of RecQ-like DNA helicase BLM (Homo sapiens), P54132 [I1168A] (P54132 whole entry I1168A): as the sequence (P54132 whole entry) above, with I1168A counted along it
Sequence of RecQ-like DNA helicase BLM (Homo sapiens, UniProt P54132, E1143A) (P54132 whole entry E1143A): as the sequence (P54132 whole entry) above, with E1143A counted along it
Sequence of RecQ-like DNA helicase BLM (Homo sapiens), P54132 [M1111A] (P54132 whole entry M1111A): as the sequence (P54132 whole entry) above, with M1111A counted along it
Sequence of RecQ-like DNA helicase BLM (Homo sapiens, UniProt P54132, Y995A) (P54132 whole entry Y995A): as the sequence (P54132 whole entry) above, with Y995A counted along it

Take `CCN(CC)CCCNc1cc2nc3n(c(=O)c2cc1F)CC/C3=C\c1ccc(C(C)C)cc1`: the inhibition entry in assay [1], in assay [5], in assay [6], in assay [12], in assay [16] and in assay [17] was “Active” in each case. Besides, the inhibition result in assay [2] and in assay [11] was “inactive” each time. In addition, the outcome in assay [3], in assay [9], in [18] and in assay [21] was Active. The equilibrium dissociation constant (Kd) (as a rule, a measure of binding affinity in units of concentration) in assay [4] was 5 µM; in assay [8], 6 µM. Also, the Activity entry was “Dose-dependent effect” in assay [7]; 71.59% in assay [10]; “Dose-dependent effect” in [15]; 71.2% in [19]; “Dose-dependent effect” in assay [20]. The outcome in assay [13] and in [22] was inactive. Further, the IC50 (as a rule, the point on the concentration scale where inhibition reaches its midpoint) in [14] was 3.95 µM. In assay [14], the inhibition result is “Dose-dependent effect”.
